iPSC survival up: enhancers of human iPSC single-cell survival; hiPSC single-cell survival, ATPlite luminescence; 100% = ROCK inhibitor wells, 0% = DMSO; survival enhancement, % at 20 µM; 0.044% of 360,000 active; in the data active means survival enhancement above about 18%;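 further: cells exposed to compounds for 16 hours before the ATP read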
MPTP inh: blocks calcium-induced mitochondrial swelling; isolated mouse mitochondria, Ca2+ swelling absorbance, 30 min; inhibition, % at 10 µM; 1.4% of 360,000 active;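 active means inhibition of 50% or more, scaled per plate between neutral and stimulator controls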
MIN6 prolif: induces beta-cell replication in MIN6 cells; 0.29% of 330,000 active; AID 2380; MIN6 cells proliferation, ATPlite luminescence, 48 h; cells starved in 0.2% serum; 100% = growth in 10% serum; proliferation, % at 10 µM;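 active means compounds whose signal lies at least 3.5 SD above the mean of all wells on their plate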
Granule exo inh: lytic granule exocytosis inhibition; TALL-104 LAMP-1 surface exposure, flow cytometry; cells stimulated with thapsigargin and PMA; inhibition, % at 10 µM; 0.66% of 360,000 active; AID 651702;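 active means inhibition above about 55%, limit read from the data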
Apaf-1 inh: inhibitors of human Apaf-1 apoptosome; reconstituted apoptosome caspase-3 activity, DEVD-Rh110 fluorescence; inhibition, % at 20 µM; 0.71% of 330,000 active; AID 489030; active means inhibition of at least 40% at 20 µM
Target sequence (O14727 whole entry, looked up): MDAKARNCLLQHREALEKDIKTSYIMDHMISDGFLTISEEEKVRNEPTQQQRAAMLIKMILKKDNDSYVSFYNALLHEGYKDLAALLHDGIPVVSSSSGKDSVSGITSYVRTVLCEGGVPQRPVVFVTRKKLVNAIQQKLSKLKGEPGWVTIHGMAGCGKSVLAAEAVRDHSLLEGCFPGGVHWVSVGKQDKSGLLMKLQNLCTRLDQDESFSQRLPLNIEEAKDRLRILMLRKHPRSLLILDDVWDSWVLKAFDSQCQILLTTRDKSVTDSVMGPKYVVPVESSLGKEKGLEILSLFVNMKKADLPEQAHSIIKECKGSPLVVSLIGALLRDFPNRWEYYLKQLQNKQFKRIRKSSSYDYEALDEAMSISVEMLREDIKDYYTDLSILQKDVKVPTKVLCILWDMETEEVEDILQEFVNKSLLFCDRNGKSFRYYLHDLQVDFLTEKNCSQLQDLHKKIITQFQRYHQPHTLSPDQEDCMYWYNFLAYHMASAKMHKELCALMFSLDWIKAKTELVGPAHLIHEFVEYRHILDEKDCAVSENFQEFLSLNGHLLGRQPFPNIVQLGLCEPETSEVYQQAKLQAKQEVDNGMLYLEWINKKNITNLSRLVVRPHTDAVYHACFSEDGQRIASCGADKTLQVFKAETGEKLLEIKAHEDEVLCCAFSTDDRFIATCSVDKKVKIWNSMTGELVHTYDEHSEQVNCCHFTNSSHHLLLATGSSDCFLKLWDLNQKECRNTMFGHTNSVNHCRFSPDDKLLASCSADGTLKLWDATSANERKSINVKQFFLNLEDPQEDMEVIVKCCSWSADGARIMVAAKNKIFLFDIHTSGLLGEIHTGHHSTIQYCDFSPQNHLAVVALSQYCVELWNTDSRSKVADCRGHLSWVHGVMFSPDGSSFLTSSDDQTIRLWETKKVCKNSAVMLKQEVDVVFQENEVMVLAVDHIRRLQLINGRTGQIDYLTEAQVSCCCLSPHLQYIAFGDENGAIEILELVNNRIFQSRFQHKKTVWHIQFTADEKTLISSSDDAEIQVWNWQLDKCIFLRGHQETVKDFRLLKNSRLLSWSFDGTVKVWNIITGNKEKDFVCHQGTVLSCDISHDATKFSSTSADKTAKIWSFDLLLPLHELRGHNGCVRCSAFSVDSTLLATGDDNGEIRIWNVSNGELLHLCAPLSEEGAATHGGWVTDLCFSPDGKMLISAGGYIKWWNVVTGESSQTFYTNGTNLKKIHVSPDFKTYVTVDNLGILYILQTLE
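Material: reconstituted apoptosome with Apaf-1, cytochrome c, caspase-9, procaspase-3, dATP. Technique: Rh110 fluorescence intensity. Buffer or medium: pH 7.5 Hepes buffer with CHAPS, BSA, DTT. Times: 30 min plus 50 min, RT.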
UBC13 inh: human UBC13 polyubiquitination inhibition | 0.47% of 330,000 active | P61088 | inhibition, % at 20 µM | UBC13 polyubiquitin chain formation, TR-FRET; in the data active means inhibition above about 45%, passing the limit was not always enough
Apaf-1 inh conf2: Apaf-1 inhibition, single-dose confirmed | shares compounds with Apaf-1 inh | reconstituted apoptosome, caspase-3 DEVD-Rh110 fluorescence | inhibition, % at 20 µM | 25% of 1,800 active | AID 504614;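 active means mean inhibition of at least 40% at 20 µM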
Rh110 quench: interferes with Rh110 fluorescence, flagging false Apaf-1 inhibitors | shares compounds with Apaf-1 inh | Rh110 fluorescence interference, quenched caspase reaction | activation (fluorescence interference), % at 20 µM | 1,800 tested, under 10 active;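 active means signal rise of 40% or more at 20 µM, treated as a fluorescence artifact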
Apaf1 inh interf: Apaf-1 inhibitor counter-screen fluorescence artifact; shares compounds with Apaf-1 inh; fluorescence interference counterscreen, Apaf-1 assay format; IC50, µM; 460 tested, under 10 active; AID 588538; call rule not given here
Numbers stand for hits. The list is not random: actives were taken first. Their share in the collection is about 3%.

`COC1=C(Nc2ccc(OC)cc2)C(=O)c2ccccc2C1=O` gave iPSC survival up inactive, MPTP inh inactive, MIN6 prolif inactive, Granule exo inh inactive, Apaf-1 inh inactive and UBC13 inh inactive.
Screening CCOC(=O)c1c(C)oc2c1c(C=NCCC(=O)O)c(O)c1ccccc12 returned iPSC survival up inactive, MPTP inh inactive, MIN6 prolif inactive, Granule exo inh inactive, Apaf-1 inh 81, UBC13 inh inactive, Apaf-1 inh conf2 59, Rh110 quench inactive and Apaf1 inh interf inactive.
Screening CN1CCN(C(c2ccccc2)c2ccc(Cl)cc2)CC1 (configuration not stated) returned iPSC survival up inactive, MPTP inh inactive, MIN6 prolif inactive, Granule exo inh inactive, Apaf-1 inh inactive and UBC13 inh inactive.
Screening CCCN(CC(=O)Nc1ccccc1C)C(=O)CCCOc1ccc(Br)cc1 returned iPSC survival up inactive, MPTP inh inactive, MIN6 prolif inactive, Granule exo inh inactive, Apaf-1 inh 52.9, UBC13 inh inactive, Apaf-1 inh conf2 42.6, Rh110 quench inactive and Apaf1 inh interf inactive.
For COc1ccccc1C(=O)NC(CCSC)C(=O)N1CCC(Cc2ccccc2)CC1 (configuration not stated) the results were iPSC survival up inactive, MPTP inh inactive, MIN6 prolif inactive, Granule exo inh inactive, Apaf-1 inh 44.0, UBC13 inh inactive, Apaf-1 inh conf2 inactive and Rh110 quench inactive.
Screening CCOC(=O)C1CCN(S(=O)(=O)c2ccc3c4c2CC(=O)N4CC(C)S3)CC1 (configuration not stated) returned iPSC survival up inactive, MPTP inh inactive, MIN6 prolif inactive, Granule exo inh inactive, Apaf-1 inh 44.4, UBC13 inh inactive, Apaf-1 inh conf2 inactive and Rh110 quench inactive.
For COc1ccc(-n2c(SCC(=O)Nc3cc(C)on3)nc3c([nH]c4ccccc43)c2=O)cc1 the results were iPSC survival up inactive, MPTP inh inactive, MIN6 prolif inactive, Granule exo inh inactive, Apaf-1 inh inactive and UBC13 inh inactive.
For N#Cc1c(N)n(CCNC(=O)c2cccs2)c2nc3ccccc3nc12 the results were iPSC survival up inactive, MPTP inh inactive, MIN6 prolif inactive, Granule exo inh inactive, Apaf-1 inh 90, UBC13 inh inactive, Apaf-1 inh conf2 inactive and Rh110 quench inactive.
Screening Cc1[nH][nH]c(=O)c1C(c1ccc(-c2cccc(Cl)c2)o1)c1c(C)[nH][nH]c1=O returned iPSC survival up inactive, MPTP inh inactive, MIN6 prolif inactive, Granule exo inh inactive, Apaf-1 inh 87, UBC13 inh inactive, Apaf-1 inh conf2 41, Rh110 quench inactive and Apaf1 inh interf inactive.
`COC(=O)[C@]12CCCCC=C1N(Cc1ccccc1)C(=O)[C@H](CC(=O)NCC1CCCCC1)C2` gave iPSC survival up inactive, MPTP inh inactive and Granule exo inh inactive.
`O=C(CN1CCN(C(C(=O)Nc2ccc(Cl)cc2C(F)(F)F)c2ccccc2)CC1)NC1CC1` (configuration not stated) gave iPSC survival up inactive, MPTP inh inactive, MIN6 prolif inactive, Granule exo inh inactive, Apaf-1 inh inactive and UBC13 inh inactive.
For Cc1ccc(C(=O)N/N=C/c2ccc(-c3ccc(Br)cc3[N+](=O)[O-])o2)o1 the results were iPSC survival up inactive, MPTP inh inactive, MIN6 prolif inactive, Granule exo inh inactive, Apaf-1 inh 42.1, UBC13 inh inactive, Apaf-1 inh conf2 inactive and Rh110 quench inactive.
CC(Oc1ccc(F)cc1)C(=O)Nc1cccc(-c2nn[nH]n2)c1 (configuration not stated) was read as iPSC survival up inactive, MPTP inh inactive, MIN6 prolif inactive, Granule exo inh inactive, Apaf-1 inh inactive and UBC13 inh inactive.
`COCCNC(=O)C1(C)CCN(C(=O)/C=C/c2ccccc2)C1` (configuration not stated) gave iPSC survival up inactive, MPTP inh inactive and Granule exo inh inactive.
`CC(C)C[C@@H](CN1CCC[C@@H]1CN1C(=O)C(=O)NC[C@@H]1Cc1ccccc1)N1C[C@H](Cc2ccccc2)N(CC2CCCCCC2)C(=O)C1=O` gave iPSC survival up inactive, MPTP inh inactive and Granule exo inh inactive.

Screening results as filed in PubChem BioAssay.
